V1R ag counter: activates human V1a receptor in oxytocin agonist counter-screen; activation, % at 3 µM; 320,000 tested, 0.25% active; CHO-V1R cells, Fluo-8 calcium fluorescence, agonist mode; 0% DMSO, 100% 3 nM vasopressin;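 active = activation above the mean activation of all tested compounds plus 3 SD, per screening run, cut at about 20% in these data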;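 also: signal is peak over basal fluorescence ratio across a 100 second FLIPR read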
Target sequence (P37288 whole entry, looked up): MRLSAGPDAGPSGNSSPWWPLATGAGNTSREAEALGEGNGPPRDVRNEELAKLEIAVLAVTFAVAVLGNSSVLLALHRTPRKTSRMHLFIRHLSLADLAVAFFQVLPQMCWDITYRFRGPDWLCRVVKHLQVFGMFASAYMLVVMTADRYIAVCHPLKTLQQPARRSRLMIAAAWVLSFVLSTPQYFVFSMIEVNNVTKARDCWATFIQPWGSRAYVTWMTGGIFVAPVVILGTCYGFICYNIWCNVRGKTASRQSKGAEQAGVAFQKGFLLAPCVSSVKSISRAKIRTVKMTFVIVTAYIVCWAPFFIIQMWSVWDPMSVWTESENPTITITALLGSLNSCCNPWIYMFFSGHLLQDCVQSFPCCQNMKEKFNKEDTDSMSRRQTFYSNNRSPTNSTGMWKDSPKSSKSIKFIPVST
OXTR agonist: human OXTR agonism; activation, % at 3 µM; 320,000 tested, 0.32% active; CHO-OTR cells, Fluo-8 calcium fluorescence; normalized: DMSO 0%, oxytocin 100%;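 active = activation above the mean of all tested compounds plus 3 SD, cutoff set per screening run, cut at about 20% in these data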;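 also: peak over basal fluorescence ratio from a 100 s FLIPR kinetic read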
OXTR potentiate: potentiates the human oxytocin receptor response; activation, % at 3 µM; CHO-OTR cells, Fluo-8 calcium fluorescence, potentiator mode; 0% = oxytocin EC15, 100% = EC100; AID 2445; P30559; 320,000 tested, 0.061% active;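 active = activation above that plate's cutoff, the mean activation of tested compounds plus 3 SD, cut at about 6.6% in these data, passing the limit was not always enough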;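 also: 100% uses oxytocin at 75 nM as the full agonist control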
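Dosing: Single dose, 3.0 µM nominal final compound concentration | Material: Human OTR in CHO cells | Technique: Kinetic Fluo-8 calcium fluorescence | Benchmarks: EC15 oxytocin alone as 0%, 75 nM oxytocin as 100% | Probe or stimulus: Oxytocin at about EC15, sub-maximal agonist stimulus | Incubation: Compound 6 min at room temperature before oxytocin, 100 s read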
TRPML3 ag: activates the human TRPML3 channel | 220,000 tested, 0.29% active | Q8TDD5 | activation, % at 3 µM | HEK293 TRPML3-YFP, Fluo-8 calcium fluorescence; 100% = the carbachol control signal;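 active = activation above its plate's cutoff, the mean activation of the plate's test wells plus 3 SD, cut at about 12% in these data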;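 also: 0% = DMSO only wells and 100% = carbachol wells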
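system = HEK293 cells stably carrying human TRPML3-YFP | doses = one concentration, 3 µM nominal, 0.3% DMSO | timing = dye loading 1 h 37 °C then 30 min ambient, 125 s read | detection = Fluo-8 calcium dye fluorescence, ex 470-495, em 515-575 nm | benchmarks = high control carbachol 87 µM, low control DMSO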
zfTRPN1 agonist: zebrafish TRPN1 (NompC) channel agonism. HEK293 zebrafish TRPN1-YFP, Fluo-8 calcium fluorescence; 100% = response to 87 µM carbachol. activation, % at 3 µM. 220,000 tested, 0.18% active;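 active = activation above its plate's cutoff, the mean activation of test wells on that plate plus 3 SD, cut at about 19% in these data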;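 also: 0% = DMSO alone and 100% = 87 µM carbachol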
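Material: zebrafish TRPN1-YFP in HEK293 cells; Doses: single test compound dose, 3 µM nominal, 0.3% DMSO; Timing: dye loading 1 h at 37 °C, then 30 min room temperature; Technique: intracellular calcium fluorescence with Fluo-8; Benchmarks: high carbachol 87 µM, low DMSO alone.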
OXTR agonist cf: confirmation of human oxytocin receptor agonists. shares compounds with OXTR agonist. CHO-OTR cells, Fluo-8 calcium fluorescence, agonist. activation, % at 3 µM. 390 tested, 20% active;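 active = mean activation above about 20% derived from the earlier single-dose screen, limit read from the data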;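 also: peak over minimum fluorescence ratio per well during a 100 second FLIPR read; 0% = DMSO alone and 100% = oxytocin high control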
V1aR counter 3x: counter-screen for oxytocin receptor agonists: V1a receptor agonists | CHO-V1R cells, Fluo-8 calcium fluorescence, agonist | shares compounds with OXTR agonist | activation, % at 3 µM | 390 tested, 10% active;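 active = mean activation over triplicate exceeds the hit threshold set in the earlier primary screen, cut at about 20% in these data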;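 also: peak over basal fluorescence ratio within a 100 second read; 0% = DMSO alone and 100% = 3 nM vasopressin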
An asterisk follows results filed as active. An excerpt weighted towards active compounds, which were near 0.55% of everything screened.

`Fc1ccc(C2CCNCC2COc2ccc3c(c2)OCO3)cc1` (stereo not drawn) gave V1R ag counter 3, OXTR agonist 12 and OXTR potentiate -8.
CCCCCCCCCCOC(=O)Cn1c(COc2ccccc2C)[n+](C)c2ccccc21 was read as V1R ag counter 1, OXTR agonist 22*, OXTR potentiate -3, OXTR agonist cf 15 and V1aR counter 3x 16.
For OCCN1CCN(C2CCC(c3ccc(F)cc3)c3ccc(F)cc32)CC1 (stereo not drawn) the results were V1R ag counter 17, OXTR agonist 31*, OXTR potentiate -14, OXTR agonist cf 3 and V1aR counter 3x 1.
For CC(=O)Nc1ccc(S(=O)(=O)NNc2ccc([N+](=O)[O-])cc2)cc1 the results were V1R ag counter 1, OXTR agonist 0 and OXTR potentiate 9.
COC(=O)C1=C(C)N(Cc2ccccc2)C(=NCc2ccccc2)N[C@H]1c1cccc(C(F)(F)F)c1 was read as V1R ag counter 10, OXTR agonist 22*, OXTR potentiate -5, OXTR agonist cf 12 and V1aR counter 3x 4.
Screening CC[C@H](C)[C@H](NC(=O)CNC(=O)COc1cc2c(c3oc(=O)cc(C)c13)CCC(C)(C)O2)C(=O)O returned V1R ag counter 1, OXTR agonist 1 and OXTR potentiate -8.
Cc1cccc(Oc2ccc(NC(=O)C3=CC=CN4CCS(=O)(=O)N=C34)cc2)c1 was read as V1R ag counter 7, OXTR agonist 21*, OXTR potentiate -11, OXTR agonist cf 11 and V1aR counter 3x 3.
COc1ccc(Nc2nc(-c3ccccc3)nc3ccccc23)c(OC)c1 was read as V1R ag counter 6, OXTR agonist 30*, OXTR potentiate -27, TRPML3 ag 0, zfTRPN1 agonist 1, OXTR agonist cf 0 and V1aR counter 3x 0.
For CCCCCCOc1ccc(OCC(O)CN2C(=O)NC(C)(C)C2=O)cc1 (stereo not drawn) the results were V1R ag counter 14, OXTR agonist 24*, OXTR potentiate -11, TRPML3 ag 0, zfTRPN1 agonist 1, OXTR agonist cf 5 and V1aR counter 3x 2.
`COc1ccc(CNC(=O)CCn2c(=O)oc3ccccc32)c(OC)c1` gave V1R ag counter 0, OXTR agonist 0, OXTR potentiate 1, TRPML3 ag 0 and zfTRPN1 agonist 0.
Screening O=C(O)c1ccc(N/N=C/C=C/c2ccc([N+](=O)[O-])o2)cc1 returned V1R ag counter 41*, OXTR agonist 29* and OXTR potentiate -8.
For NS(=O)(=O)c1ccc(-c2ccc(/C=N/Nc3ccc(C(=O)O)cc3)o2)cc1 the results were V1R ag counter 0, OXTR agonist 1, OXTR potentiate -5, TRPML3 ag 0 and zfTRPN1 agonist 3.
`O=C(COC(=O)/C=C/c1ccc(OC(F)F)cc1)NC1CCCCCC1` gave V1R ag counter 0, OXTR agonist 0 and OXTR potentiate -1.
For Cc1ccc(Oc2ccc(NC(=O)Cn3ccsc3=N)cc2)cc1 the results were V1R ag counter 9, OXTR agonist 23*, OXTR potentiate -29, TRPML3 ag 1, zfTRPN1 agonist 1, OXTR agonist cf 12 and V1aR counter 3x 3.
Screening CC1(c2cccc(Br)c2)NC(=O)N(CC(=O)Nc2ccc3c(c2)OCCO3)C1=O (stereo not drawn) returned V1R ag counter 4, OXTR agonist 4 and OXTR potentiate -11.
For CSC1=NSC2=NC(=O)/C(=C\c3coc4ccccc4c3=O)C(=N)N12 the results were V1R ag counter 18, OXTR agonist 26*, OXTR potentiate -11, TRPML3 ag 15*, zfTRPN1 agonist 29*, OXTR agonist cf 329* and V1aR counter 3x 488*.
Screening Cc1ccccc1COC(=O)CCCC1=NS(=O)(=O)c2ccccc2N1 returned V1R ag counter 17, OXTR agonist 24*, OXTR potentiate -15, OXTR agonist cf 17 and V1aR counter 3x 14.
Screening COc1ccc(C(=O)Nc2ccc(N3CCN(C(C)=O)CC3)cc2)cc1[N+](=O)[O-] returned V1R ag counter -1, OXTR agonist 25*, OXTR potentiate -12, TRPML3 ag 1, zfTRPN1 agonist 1, OXTR agonist cf 1 and V1aR counter 3x 0.
For COc1cc(CNCCc2ccc(F)cc2)ccc1OCc1ccc(Cl)nc1 the results were V1R ag counter 13, OXTR agonist 22*, OXTR potentiate -14, TRPML3 ag 1, zfTRPN1 agonist 0, OXTR agonist cf 10 and V1aR counter 3x 1.
`Cc1cc(C)nc(/N=C(\N)Nc2ccc(CC(=O)OC(C)C)cc2)n1` gave V1R ag counter 18, OXTR agonist 26*, OXTR potentiate -23, OXTR agonist cf 8 and V1aR counter 3x 12.
`CCSc1nsc(NC(=O)Nc2cccc(F)c2)n1` gave V1R ag counter 16, OXTR agonist 20*, OXTR potentiate -26, OXTR agonist cf 12 and V1aR counter 3x 13.
`COc1cccc2c1OCC(C(=O)Nc1nccs1)=C2` gave V1R ag counter 3, OXTR agonist 0 and OXTR potentiate 2.
`Cc1cc(=O)n2nc(N3CCCC(C(=O)NCc4cccc(Br)c4)C3)sc2n1` (stereo not drawn) gave V1R ag counter 0, OXTR agonist -1 and OXTR potentiate -8.
`Cc1ccc(NC(=S)NC(=O)c2ccc(-c3ccc(Cl)cc3)o2)c(O)c1` gave V1R ag counter 1, OXTR agonist 0, OXTR potentiate -1, TRPML3 ag 0 and zfTRPN1 agonist -1.
For O=C(CNC(=O)c1ccc2c(c1)OCCO2)N/N=C/c1ccc([N+](=O)[O-])cc1 the results were V1R ag counter 2, OXTR agonist 2 and OXTR potentiate 2.
`COc1ccc(Cc2nnc(NC(=O)Nc3ccc(C)cc3)s2)cc1OC` gave V1R ag counter 1, OXTR agonist -1 and OXTR potentiate -7.
Screening O=C(COC(=O)c1cc(S(=O)(=O)N2CCCC2)ccc1O)Nc1ccc(SC(F)F)cc1 returned V1R ag counter 17, OXTR agonist 21*, OXTR potentiate -11, OXTR agonist cf 15 and V1aR counter 3x 13.
For Cc1ccc(OCCNc2cc(N3CCN(CCO)CC3)ccc2[N+](=O)[O-])cc1C the results were V1R ag counter 13, OXTR agonist 23*, OXTR potentiate -10, TRPML3 ag 1, zfTRPN1 agonist 6, OXTR agonist cf 4 and V1aR counter 3x 1.

High-throughput results from PubChem BioAssay.
